{
  "source": "the RNAGym collection of RNA variant scans (doi:10.1126/science.aae0568)",
  "parents": {"B1": {"name": "tRNA (parent)", "chain": "GUUCCGUUGGCGUAAUGGUAACGCGUCUCCCUCCUAAGGAGAAGACUGCGGGUUCGAGUCCCGUACGGAACG"}},
  "note": "This sample holds only a part of the variants without activity.",
  "data": [
    {"variants_of": "B1", "assay": "yeast fitness relative to wild type (ratio to wild type); higher = fitter; tRNA-Arg(CCU), competitive growth, 37 C, YPD", "outline": "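The tRNA-Arg(CCU) gene variants were made by chemical synthesis with a 3% per-site mutation rate at 69 sites and inserted at the native genomic locus of Saccharomyces cerevisiae. After pooling, the strains were competed in YPD at 37°C for 24 hours in six parallel replicates. Gene amplicons from the start population and each end population were read by 100-nucleotide paired-end sequencing, and Darwinian fitness relative to wild type was taken from genotype frequency changes. Genotypes needed ≥ 100 starting reads, and estimates < 0.5 were set to 0.5.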", "values": [
      {"variant": "GUUUCGUUGGCGUAAUGGUAACGCGUCUCCCACCUAAGGAGAAGACUGUGGGUUCGAGUCCCGUACGGAACG", "note": "[C4U U32A C49U]", "yeast fitness": 0.61},
      {"variant": "GUUCCGGUGGCGUAAUGGUAACGCGUCUCCCCCCUAAGGGGAAGACUGCGGGUUCGAGUCCCGUACGGAACG", "note": "[U7G U32C A40G]", "yeast fitness": 0.559},
      {"variant": "GUUCGGUUGGCGUAAUGGUAACGCAUCUCCCUCCUAAGGAGAAGAUUGCCGGUUCGAGUCCCGUAUGGAACG", "note": "[C5G G25A C46U G50C C66U]", "yeast fitness": "≤ 0.5"},
      {"variant": "GUUACGUUGGAGUAAUGGUAACGCGUCUGCCUCCUAAGGGGAAGACUGCGGGUUCGAGUCCCGUACGGAACG", "note": "[C4A C11A C29G A40G]", "yeast fitness": 0.574},
      {"variant": "GUUUCGUUGGCGUAAUGGUAACGCGUCUCUCUCCUAAGGAGAAGACUGCGGGUUCGAGUCCCGUACGGAACG", "note": "[C4U C30U]", "yeast fitness": 0.931},
      {"variant": "GUUCCGUUGGCCCAAUGGUCACGGGUCUCCCUCCUAAGCAGAAGACUGCGGGUUCGAGUCCCGAACGGAACG", "note": "[G12C U13C A20C C24G G39C U64A]", "yeast fitness": "≤ 0.5"},
      {"variant": "GUUCCGUUAGCGUAAUGGUAACGCGUCUCCCCGCUAGGGAGAAGACUGCGGAUUUGAGUCCCGUACGGAACG", "note": "[G9A U32C C33G A37G G52A C55U]", "yeast fitness": 0.558},
      {"variant": "GUUACGUUGGCGUAAUGGUAACGCGUCUCCCUCCUAAGGAGUAGACUGCGGGUUGGAGUCCCGUACGGAACG", "note": "[C4A A42U C55G]", "yeast fitness": "≤ 0.5"},
      {"variant": "GUUCCGUUGGCGUAAUGGCAACGCGUCUCCCUCCUAAGGAGAAGACUGCGGGUUCGAGUCCCGUCCGGAACG", "note": "[U19C A65C]", "yeast fitness": 0.888},
      {"variant": "GUUCCGCUGGCGUAAUGGUAACGCGGCUCCCUCCUAAGGAGAAGACUGCGGGUUCGUGUCCCGUAUGGAACG", "note": "[U7C U26G A57U C66U]", "yeast fitness": "≤ 0.5"},
      {"variant": "GUUCCGAUCGCGUAAUGGUAACGCGUCUCUCUCGUAAGGAGAAGACUGCGGGUUCGAGUCCCGUACGGAACG", "note": "[U7A G9C C30U C34G]", "yeast fitness": "≤ 0.5"},
      {"variant": "GGUCCGUUGGCGUAAUGGUAACGCGUCUCCCUCCUUAGGAGAAGACUGCGGGUUCGAGUCCCGUACGCAACG", "note": "[U2G A36U G68C]", "yeast fitness": 0.605},
      {"variant": "GUUCCGUUGCCGUAAUGGUAACGCGUCUUCCUCCUAAGGAGAAGAAUGCGGGUUCGAGUCCCGUACGGAACG", "note": "[G10C C29U C46A]", "yeast fitness": "≤ 0.5"},
      {"variant": "GUUCCGAUGGCGUAAUGGUAACGCGUCUCCCUCCUAAGGAGAAGACUGCGGGUUCGAGUCCCGUAGGGAACG", "note": "[U7A C66G]", "yeast fitness": 0.62},
      {"variant": "GUUCCGUUGGCGUAAUGGUAACGCGUCUCCCUCCUAAAGAGAAGACUGCGGGUUCGAGUCCCGUACGGUACG", "note": "[G38A A69U]", "yeast fitness": 1.04},
      {"variant": "GUUCCGUUGGCGUAUUGGUAACGCGUCUCCCUCCUAAGGAGAAGACUGCAGGUUCGAGUCCCGUACGGAACG", "note": "[A15U G50A]", "yeast fitness": 0.708},
      {"variant": "GUUCCGUUGGCGUAAUGGUAACGGGUCUCCCUCCUAAGGAGACGACUGCGGGUUCGAGUCCCGUACGGAACG", "note": "[C24G A43C]", "yeast fitness": 0.543},
      {"variant": "GUUCCGUUGGCGUUAUGGUAACGCGUCUCCCUCCUACGGAGAAAACUGCGGGUUCGAGUCCCGUACGGAGCG", "note": "[A14U A37C G44A A70G]", "yeast fitness": 0.551},
      {"variant": "GUUCCGUUCGCGUAAUGGUAACGCGUCUCCCUCCUAAGGAGAAGACUGCGGGUUCGAGUCCCGUAAGGAACG", "note": "[G9C C66A]", "yeast fitness": "≤ 0.5"},
      {"variant": "GUUCCGCUGGCGUAAUGGUAUCGCGUCUCCCUCCUAAGGAGAAGACUGCGGGUUAGAGUCCCGUACGGAACG", "note": "[U7C A21U C55A]", "yeast fitness": 0.586},
      {"variant": "GUUCCGUUGGAGUAAUGGUAACGCGUCUCCCUCCUAAGGAGAAGUCUGCGGGUUUGAGUCCCGUACGUAACG", "note": "[C11A A45U C55U G68U]", "yeast fitness": "≤ 0.5"},
      {"variant": "GUUCCGUUGGCGUAAUGGUAAUGCGUCUCCCUCCUAAGGUGAAGACUGCGGGUUCGAGUCCCGUACGGAACG", "note": "[C22U A40U]", "yeast fitness": 0.642},
      {"variant": "GUUCCGUUGGCGUAAUGGUAACGAGUUUGCCUCCUAAGGAGAACACUGCGGGUUCGAGCCCCGUACAGAACG", "note": "[C24A C27U C29G G44C U59C G67A]", "yeast fitness": "≤ 0.5"},
      {"variant": "GUUCCGUUGGCGUACUGGUAACGCGUUUCCCUCCUAAGGAGAAGACUGCGGGUUCGAGUCCCGUACGGAACG", "note": "[A15C C27U]", "yeast fitness": 0.724},
      {"variant": "GUUCCGUUGGCGUAGUGGUAACGAGUCUGCCUCCGAAGGACAAGACUGCGGGUUCGAGUCCUGAACGGAACG", "note": "[A15G C24A C29G U35G G41C C62U U64A]", "yeast fitness": "≤ 0.5"},
      {"variant": "GUACCGAUGGCGUAAUGGUAACGCGUCUCCCUCCUAAGGAGAAGACUGCGGGUUCGAGUCCCGUACGGUACG", "note": "[U3A U7A A69U]", "yeast fitness": "≤ 0.5"},
      {"variant": "GUUCCGUUGGCGUAAUGGUAACGUGUCUCCCUCCUAAGGAGAAGACUGCGCGUUUGAGUCCCGUACGGAACG", "note": "[C24U G51C C55U]", "yeast fitness": "≤ 0.5"},
      {"variant": "GUUCCGUUGGCGUAAUGGUAACGCGGCUCCCUCCUAAGGAGAAGACUGCGGGUUGGAGUCCCGUCCGGAUCG", "note": "[U26G C55G A65C A70U]", "yeast fitness": "≤ 0.5"},
      {"variant": "GUUCCGUUGGUGUAAUGGUAACGCGUCUCCUUCCUAAGGAUAAGACUGUGGGUUCGAGUCCCGUACGGAACG", "note": "[C11U C31U G41U C49U]", "yeast fitness": 0.522},
      {"variant": "GUUCCGUUGGCGUCAUGGUAACGCGUCUCCCUCCUAAGGGGAAGACUGCGGGUUCGGGUCCCGUACGGAACG", "note": "[A14C A40G A57G]", "yeast fitness": 0.539},
      {"variant": "GUUCCGUUGGCGUAAUGGUAACGCGUCUCGCUCCUAAGGAGAAGAUUGCGGGUUCGAGUCCCGUACGGAACG", "note": "[C30G C46U]", "yeast fitness": 0.648},
      {"variant": "GUUCCGUUGGCGUAAAGGUAAUGCGCCUCCCUCCUAAGGAGAAGACUGCGGGUGCGAGUCCCGUACGGAACG", "note": "[U16A C22U U26C U54G]", "yeast fitness": "≤ 0.5"},
      {"variant": "GUUCCGUUGGCGUACUGGUAACGCGUUUCCCUCCUAAGCAGAAGACUGGGGGUUCGAGUCCCGUACGGCACG", "note": "[A15C C27U G39C C49G A69C]", "yeast fitness": "≤ 0.5"},
      {"variant": "GUUCCGUUGGCGUAAUGGUAACGCGUGUCCCUCCUAAGGAGAAGACUGCGGCUUCGAGUCCCGUACGGAACG", "note": "[C27G G52C]", "yeast fitness": 0.549},
      {"variant": "GUUCCGUUGGCGUAAUGGUAACGCGUCACCCUCCUAAGCAGAAGACUGCGGGUUCGAGUCCCGUACGGAACG", "note": "[U28A G39C]", "yeast fitness": 0.552},
      {"variant": "GUUCUGUUGACGUAAUGGUAACGCGUCUCCCUCCUAAGGCGAAGACUGCAGGUUCGAGUCCCGUACGGAACG", "note": "[C5U G10A A40C G50A]", "yeast fitness": "≤ 0.5"},
      {"variant": "GUUCCGUUGGCGUAAUGGUAACGCGUCUCCCUCCUAAGGAGAGGACUGCGGGUUCGAGUUCUGUACGGAACG", "note": "[A43G C60U C62U]", "yeast fitness": 0.536},
      {"variant": "GUUCCGUUGGCGUAAUGGUAGCGCGUCUCCCUCUUAAGGAGAAGACUGCGGGUUGGAGUCCCGUACGGAACG", "note": "[A21G C34U C55G]", "yeast fitness": "≤ 0.5"}
    ]}
  ]
}
